These results are taken from ChEMBL document CHEMBL3580574, “Design, Synthesis, and Biological Evaluation of Hexacyclic Tetracyclines as Potent, Broad Spectrum Antibacterial Agents” (J Med Chem, 2015).

Values after ≈ are worked out from the molar mass of the structure shown.

For orientation: MIC means the smallest concentration in the dilution series that meets the test's criterion for growth inhibition.

Common to all, as to assay type: functional
For one assay, the system named is Klebsiella pneumoniae. Put plainly: Antibacterial activity against Klebsiella pneumoniae 457 harboring CTX-M-15 gene assessed as bacterial growth inhibition by susceptibility testing assay. The conditions noted are these: Klebsiella pneumoniae, 457; read-out: MIC. A digest of the protocol:
(§1)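 Broth microdilution MIC per CLSI in 96-well plates; compound stocks prepared and serially diluted in sterile deionized water; cation-adjusted Mueller Hinton broth prepared fresh and held at 4 °C before testing, supplemented with lysed horse blood as appropriate; runs accepted when comparator antibiotics fell within QC ranges for appropriate ATCC quality control strains.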

The subject of assay [1] is Staphylococcus aureus. Put plainly: Antibacterial activity against tet(K) tetracycline-resistant Staphylococcus aureus 158 assessed as bacterial growth inhibition by susceptibility testing assay. The following applies: Staphylococcus aureus, 158; read-out: MIC.
Assay [2] concerns Staphylococcus aureus. Briefly: Antibacterial activity against Staphylococcus aureus 101 ATCC 29213 assessed as bacterial growth inhibition by susceptibility testing assay. The following applies: Staphylococcus aureus, 101 ATCC 29213; read-out: MIC. An outline of the steps:
(§2)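 Broth microdilution MIC per CLSI in cation-adjusted Mueller Hinton broth, made fresh and held at 4 °C before testing. Medium supplemented with lysed horse blood where appropriate. Compound stocks prepared and serially diluted in sterile deionized water. Runs were accepted against QC ranges for comparator antibiotics and ATCC QC strains.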

Assay [3] deals with Stenotrophomonas maltophilia. Briefly: Antibacterial activity against Stenotrophomonas maltophilia 256 assessed as bacterial growth inhibition by susceptibility testing assay. A digest of the protocol:
(§3)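 Medium supplemented with lysed horse blood where appropriate. Compound stocks prepared and serially diluted in sterile deionized water. Runs were accepted against QC ranges for comparator antibiotics and ATCC QC strains.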

In assay [4] the test system is Escherichia coli. Briefly: Antibacterial activity against Escherichia coli 107 ATCC 25922 assessed as bacterial growth inhibition by susceptibility testing assay. A digest of the protocol:
as §2

The test system of a further assay is Proteus mirabilis. Briefly: Antibacterial activity against Proteus mirabilis 385 assessed as bacterial growth inhibition by susceptibility testing assay. A digest of the protocol:
as §2

A further assay has as its system Streptococcus pneumoniae. Briefly: Antibacterial activity against tet(M) tetracycline-resistant Streptococcus pneumoniae 160 assessed as bacterial growth inhibition by susceptibility testing assay.
The test system of assay [5] is Staphylococcus aureus. Briefly: Antibacterial activity against methicillin-resistant, tet(M) tetracycline-resistant Staphylococcus aureus 161 assessed as bacterial growth inhibition by susceptibility testing assay. An outline of the steps:
as §1

Another assay relates to Enterobacter cloacae. Briefly: Antibacterial activity against tet(A) tetracycline-resistant Enterobacter cloacae 603 assessed as bacterial growth inhibition by susceptibility testing assay. An outline of the steps:
as §1

Another assay concerns Enterococcus faecalis. Briefly: Antibacterial activity against tet(M) tetracycline-resistant Enterococcus faecalis 327 assessed as bacterial growth inhibition by susceptibility testing assay. A digest of the protocol:
as §1

Assay [6] has as its system Escherichia coli. Put plainly: Antibacterial activity against tet(A) tetracycline-resistant Escherichia coli 155 assessed as bacterial growth inhibition by susceptibility testing assay. The conditions noted are these: Escherichia coli, 155; read-out: MIC. An outline of the steps:
as §1

Another assay relates to Enterococcus faecium. Briefly: Antibacterial activity against tet(M) tetracycline-resistant Enterococcus faecium 404 assessed as bacterial growth inhibition by susceptibility testing assay.
A further assay has as its system Pseudomonas aeruginosa. Put plainly: Antibacterial activity against Pseudomonas aeruginosa 555 BAA-47 assessed as bacterial growth inhibition by susceptibility testing assay. The following applies: Pseudomonas aeruginosa, 555 BAA-47; read-out: MIC. An outline of the steps:
as §2

For a further assay, the system named is Burkholderia cenocepacia. Briefly: Antibacterial activity against Burkholderia cenocepacia 240 assessed as bacterial growth inhibition by susceptibility testing assay. An outline of the steps:
as §3

A further assay has as its system Acinetobacter baumannii. Briefly: Antibacterial activity against tet(B) tetracycline-resistant Acinetobacter baumannii 250 assessed as bacterial growth inhibition by susceptibility testing assay. A digest of the protocol: as §1
The mark [7] stands for this setting: Stenotrophomonas maltophilia, 256, read-out: MIC.
The mark [8] stands for this setting: Escherichia coli, 107 ATCC 25922, read-out: MIC.
Setting [9] is: Proteus mirabilis, 385, read-out: MIC.
Setting [10] is: Streptococcus pneumoniae, 160, read-out: MIC.
Setting [11] is: Staphylococcus aureus, 161, read-out: MIC.
The mark [12] stands for this setting: Enterobacter cloacae, 603, read-out: MIC.
[13] abbreviates: Enterococcus faecalis, 327, read-out: MIC.
Setting [14] is: Enterococcus faecium, 404, read-out: MIC.
Where [15] appears, read: Burkholderia cenocepacia, 240, read-out: MIC.
The mark [16] stands for this setting: Acinetobacter baumannii, 250, read-out: MIC.

Consider `CN(C)[C@@H]1C(O)=C(C(N)=O)C(=O)[C@@]2(O)C(O)=C3C(=O)c4c(O)c5c(c(F)c4C[C@H]3C[C@@H]12)[C@@H]1[C@@H](CCN1CCO)CN5`, for which the MIC with Klebsiella pneumoniae came out at 4 µg/mL (≈ 6.99 µM); in the assay with Staphylococcus aureus [1] it was 0.25 µg/mL (≈ 0.437 µM); in the assay on Staphylococcus aureus [2] it was 2 µg/mL (≈ 3.49 µM); in assay [3] (setting [7]) it was 32 µg/mL (≈ 55.9 µM); in the assay on Escherichia coli [4] (setting [8]), 1 µg/mL (≈ 1.75 µM); in the assay with Proteus mirabilis (setting [9]), 8 µg/mL (≈ 14 µM). In addition, the minimal inhibitory concentration (MIC) with Streptococcus pneumoniae (setting [10]) is 0.125 µg/mL (≈ 0.218 µM); in the assay with Staphylococcus aureus [5] (setting [11]), 4 µg/mL (≈ 6.99 µM); in the assay with Enterobacter cloacae (setting [12]), 16 µg/mL (≈ 27.9 µM); in the assay with Enterococcus faecalis (setting [13]), 1 µg/mL (≈ 1.75 µM); in the assay with Escherichia coli [6] it was 16 µg/mL (≈ 27.9 µM); with Enterococcus faecium (setting [14]), 1 µg/mL (≈ 1.75 µM). Also, the MIC was 32 µg/mL (≈ 55.9 µM) in the assay on Pseudomonas aeruginosa, > 32 µg/mL in the assay on Burkholderia cenocepacia (setting [15]) and > 32 µg/mL in the assay with Acinetobacter baumannii (setting [16]).

With `CCN1CC[C@H]2CNc3c(O)c4c(c(F)c3[C@H]21)C[C@H]1C[C@H]2[C@H](N(C)C)C(O)=C(C(N)=O)C(=O)[C@@]2(O)C(O)=C1C4=O`, the MIC in the assay with Klebsiella pneumoniae amounted to 1 µg/mL (≈ 1.8 µM); in the assay on Staphylococcus aureus [1], 0.0625 µg/mL (≈ 0.112 µM); with Staphylococcus aureus [2], 0.25 µg/mL (≈ 0.449 µM); in assay [3] (setting [7]), 1 µg/mL (≈ 1.8 µM); with Escherichia coli [4] (setting [8]), 0.0625 µg/mL (≈ 0.112 µM); with Proteus mirabilis (setting [9]), 1 µg/mL (≈ 1.8 µM). The MIC is ≤ 0.0156 µg/mL in the assay on Streptococcus pneumoniae (setting [10]); 0.5 µg/mL (≈ 0.898 µM) in the assay on Staphylococcus aureus [5] (setting [11]); 0.5 µg/mL (≈ 0.898 µM) in the assay on Enterobacter cloacae (setting [12]); 0.125 µg/mL (≈ 0.225 µM) with Enterococcus faecalis (setting [13]); 0.25 µg/mL (≈ 0.449 µM) with Escherichia coli [6]; 0.0625 µg/mL (≈ 0.112 µM) with Enterococcus faecium (setting [14]). Moreover, the values for the MIC in the assay on Pseudomonas aeruginosa, in the assay with Burkholderia cenocepacia (setting [15]) and in the assay with Acinetobacter baumannii (setting [16]) were 8 µg/mL (≈ 14.4 µM), 16 µg/mL (≈ 28.7 µM) and 2 µg/mL (≈ 3.59 µM), respectively.

As for `CN(C)[C@@H]1C(O)=C(C(N)=O)C(=O)[C@@]2(O)C(O)=C3C(=O)c4c(O)c5c(c(F)c4C[C@H]3C[C@@H]12)[C@H]1NCC[C@@]1(C)CN5`, the MIC with Klebsiella pneumoniae turned out to be 4 µg/mL (≈ 7.37 µM); with Staphylococcus aureus [1] it was 1 µg/mL (≈ 1.84 µM); in the assay on Staphylococcus aureus [2], 4 µg/mL (≈ 7.37 µM); in assay [3] (setting [7]), 32 µg/mL (≈ 59 µM); with Escherichia coli [4] (setting [8]) it was 0.5 µg/mL (≈ 0.922 µM); with Proteus mirabilis (setting [9]), 4 µg/mL (≈ 7.37 µM). The MIC in the assay with Streptococcus pneumoniae (setting [10]) stood at 0.25 µg/mL (≈ 0.461 µM); in the assay with Staphylococcus aureus [5] (setting [11]), 16 µg/mL (≈ 29.5 µM); with Enterobacter cloacae (setting [12]) it was 16 µg/mL (≈ 29.5 µM); in the assay with Enterococcus faecalis (setting [13]), 4 µg/mL (≈ 7.37 µM); in the assay on Escherichia coli [6], 16 µg/mL (≈ 29.5 µM); in the assay on Enterococcus faecium (setting [14]) it was 1 µg/mL (≈ 1.84 µM). The figures for the minimum inhibitory concentration (MIC) with Pseudomonas aeruginosa, in the assay with Burkholderia cenocepacia (setting [15]) and in the assay on Acinetobacter baumannii (setting [16]) were 32 µg/mL (≈ 59 µM), > 32 µg/mL and > 32 µg/mL, respectively.

For the compound `CN(C)[C@@H]1C(O)=C(C(N)=O)C(=O)[C@@]2(O)C(O)=C3C(=O)c4c(O)c5c(c(OC(F)(F)F)c4C[C@H]3C[C@@H]12)[C@@H]1[C@@H](CCN1C)CN5`, the MIC is 0.5 µg/mL (≈ 0.822 µM) with Klebsiella pneumoniae; ≤ 0.0156 µg/mL in the assay with Staphylococcus aureus [1]; 0.0625 µg/mL (≈ 0.103 µM) with Staphylococcus aureus [2]; 0.25 µg/mL (≈ 0.411 µM) in assay [3] (setting [7]); ≤ 0.0156 µg/mL in the assay with Escherichia coli [4] (setting [8]); 2 µg/mL (≈ 3.29 µM) in the assay with Proteus mirabilis (setting [9]). Also, the MIC is ≤ 0.0156 µg/mL in the assay with Streptococcus pneumoniae (setting [10]); 0.125 µg/mL (≈ 0.205 µM) with Staphylococcus aureus [5] (setting [11]); 0.5 µg/mL (≈ 0.822 µM) in the assay on Enterobacter cloacae (setting [12]); 0.0312 µg/mL (≈ 0.0513 µM) in the assay on Enterococcus faecalis (setting [13]); 0.0312 µg/mL (≈ 0.0513 µM) in the assay with Escherichia coli [6]; ≤ 0.0156 µg/mL in the assay on Enterococcus faecium (setting [14]). Moreover, the MIC in the assay with Pseudomonas aeruginosa came out at 8 µg/mL (≈ 13.1 µM); in the assay with Burkholderia cenocepacia (setting [15]) it was 8 µg/mL (≈ 13.1 µM); in the assay on Acinetobacter baumannii (setting [16]) it was 1 µg/mL (≈ 1.64 µM).

Take `CN(C)[C@@H]1C(O)=C(C(N)=O)C(=O)[C@@]2(O)C(O)=C3C(=O)c4c(O)c5c(c(F)c4C[C@H]3C[C@@H]12)[C@@H]1[C@@H](CCN1C)CN5` (stereo in doubt; 10b): the MIC came out at 1 µg/mL (≈ 1.84 µM) with Klebsiella pneumoniae; 0.125 µg/mL (≈ 0.23 µM) with Staphylococcus aureus [1]; 0.5 µg/mL (≈ 0.922 µM) with Staphylococcus aureus [2]; 4 µg/mL (≈ 7.37 µM) in assay [3]; 0.25 µg/mL (≈ 0.461 µM) in the assay on Escherichia coli [4]; 2 µg/mL (≈ 3.69 µM) in the assay on Proteus mirabilis. The MIC with Streptococcus pneumoniae stood at 0.125 µg/mL (≈ 0.23 µM); in the assay on Staphylococcus aureus [5] it was 4 µg/mL (≈ 7.37 µM); in the assay on Enterobacter cloacae, 2 µg/mL (≈ 3.69 µM); with Enterococcus faecalis it was 4 µg/mL (≈ 7.37 µM); with Escherichia coli [6], 1 µg/mL (≈ 1.84 µM); in the assay with Enterococcus faecium, 1 µg/mL (≈ 1.84 µM). For the same compound, the MIC in the assay on Pseudomonas aeruginosa came to 8 µg/mL (≈ 14.7 µM); in the assay with Burkholderia cenocepacia, 32 µg/mL (≈ 59 µM); in the assay with Acinetobacter baumannii, 8 µg/mL (≈ 14.7 µM).
